The text below walks through data of ChEMBL document CHEMBL1287796, “Discovery of new chemotype dipeptidyl peptidase IV inhibitors having (R)-3-amino-3-methyl piperidine as a pharmacophore” (Bioorg Med Chem Lett, 2010).

The IC50 is the point on the concentration scale where inhibition reaches its midpoint. Low readings indicate higher potency, high ones lower potency. The clearance is the rate of elimination divided by the concentration. Read a high clearance as efficient removal. As a reminder, the half-life is how long it takes for the measured level to halve. Broadly, the bioavailability is the share of a dose that reaches the circulation, judged against a reference dose that is usually intravenous. A higher bioavailability goes with much systemic uptake. As a reminder, the Tmax is the time from dosing to the highest level. In general, logP refers to the decadic logarithm of the partition coefficient of the neutral form, usually between octanol and water. A lower logP goes with a more hydrophilic compound.

In series [1] the target is Dipeptidyl peptidase 8 (Homo sapiens, UniProt Q6V1X1). Briefly: Inhibition of DPP8.
Sequence of Dipeptidyl peptidase 8 (Q6V1X1 whole entry): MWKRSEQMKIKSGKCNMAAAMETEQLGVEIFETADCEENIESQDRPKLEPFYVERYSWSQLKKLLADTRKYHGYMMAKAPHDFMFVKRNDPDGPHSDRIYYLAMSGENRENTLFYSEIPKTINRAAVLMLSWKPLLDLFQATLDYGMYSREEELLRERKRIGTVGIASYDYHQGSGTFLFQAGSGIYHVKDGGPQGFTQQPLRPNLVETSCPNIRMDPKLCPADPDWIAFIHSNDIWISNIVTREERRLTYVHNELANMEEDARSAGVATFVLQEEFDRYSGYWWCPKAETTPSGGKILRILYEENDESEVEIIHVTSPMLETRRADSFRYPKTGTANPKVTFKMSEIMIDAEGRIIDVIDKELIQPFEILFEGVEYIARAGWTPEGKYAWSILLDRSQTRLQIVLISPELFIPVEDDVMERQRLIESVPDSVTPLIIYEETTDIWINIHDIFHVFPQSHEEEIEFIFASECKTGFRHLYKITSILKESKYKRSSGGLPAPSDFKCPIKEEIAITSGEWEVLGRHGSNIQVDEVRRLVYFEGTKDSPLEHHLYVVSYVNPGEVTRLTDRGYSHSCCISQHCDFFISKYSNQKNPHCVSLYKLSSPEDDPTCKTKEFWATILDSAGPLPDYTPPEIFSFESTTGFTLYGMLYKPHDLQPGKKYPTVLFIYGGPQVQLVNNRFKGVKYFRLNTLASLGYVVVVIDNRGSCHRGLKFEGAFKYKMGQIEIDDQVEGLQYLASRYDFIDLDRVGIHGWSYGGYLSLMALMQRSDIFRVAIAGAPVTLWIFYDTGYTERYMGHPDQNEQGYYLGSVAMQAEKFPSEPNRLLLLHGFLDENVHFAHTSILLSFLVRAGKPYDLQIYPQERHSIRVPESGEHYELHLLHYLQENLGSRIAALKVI
Series [2] deals with Dipeptidyl peptidase 9 (Homo sapiens, UniProt Q86TI2). Briefly: Inhibition of DPP9.
Sequence of Dipeptidyl peptidase 9 (Q86TI2 whole entry): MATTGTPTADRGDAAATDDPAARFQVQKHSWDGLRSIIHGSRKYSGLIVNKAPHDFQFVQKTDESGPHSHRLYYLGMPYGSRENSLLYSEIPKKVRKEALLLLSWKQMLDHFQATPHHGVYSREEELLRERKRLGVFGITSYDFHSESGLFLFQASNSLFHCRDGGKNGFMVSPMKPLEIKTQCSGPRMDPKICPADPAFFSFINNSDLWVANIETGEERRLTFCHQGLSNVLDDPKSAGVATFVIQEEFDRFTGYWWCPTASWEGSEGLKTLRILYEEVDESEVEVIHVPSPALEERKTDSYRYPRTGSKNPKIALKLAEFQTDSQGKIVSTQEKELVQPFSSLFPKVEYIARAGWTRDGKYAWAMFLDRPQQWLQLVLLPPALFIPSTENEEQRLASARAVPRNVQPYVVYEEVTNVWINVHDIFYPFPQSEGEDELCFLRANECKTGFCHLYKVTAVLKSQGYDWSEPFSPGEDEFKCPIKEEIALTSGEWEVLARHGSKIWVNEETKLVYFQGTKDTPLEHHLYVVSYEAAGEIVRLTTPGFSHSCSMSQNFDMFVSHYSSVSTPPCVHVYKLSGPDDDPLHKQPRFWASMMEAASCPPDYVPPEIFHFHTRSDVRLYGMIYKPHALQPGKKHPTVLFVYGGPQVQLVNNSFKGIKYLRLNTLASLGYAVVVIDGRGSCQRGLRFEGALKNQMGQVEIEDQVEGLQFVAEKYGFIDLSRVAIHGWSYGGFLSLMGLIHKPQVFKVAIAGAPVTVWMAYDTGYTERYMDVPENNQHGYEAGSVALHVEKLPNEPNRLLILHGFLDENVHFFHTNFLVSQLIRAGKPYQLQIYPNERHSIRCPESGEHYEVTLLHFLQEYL
The target in series [3] is T1, Cytochrome P450 1A2 (Homo sapiens, UniProt P05177).
T1 sequence (P05177 whole entry): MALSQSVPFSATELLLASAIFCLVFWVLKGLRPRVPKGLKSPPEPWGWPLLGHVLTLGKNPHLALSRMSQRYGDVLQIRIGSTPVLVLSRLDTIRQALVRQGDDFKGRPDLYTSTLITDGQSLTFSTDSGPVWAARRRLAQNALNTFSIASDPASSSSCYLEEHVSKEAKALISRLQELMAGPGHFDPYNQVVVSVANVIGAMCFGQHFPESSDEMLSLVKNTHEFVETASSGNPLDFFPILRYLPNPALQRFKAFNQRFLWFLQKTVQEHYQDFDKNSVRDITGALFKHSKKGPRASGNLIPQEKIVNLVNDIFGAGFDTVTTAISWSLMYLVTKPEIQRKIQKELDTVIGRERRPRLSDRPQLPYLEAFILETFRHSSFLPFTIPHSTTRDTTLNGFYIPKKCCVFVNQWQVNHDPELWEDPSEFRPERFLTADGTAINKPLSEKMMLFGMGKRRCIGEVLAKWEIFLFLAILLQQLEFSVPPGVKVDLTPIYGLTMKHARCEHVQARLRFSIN
Briefly: Inhibition of CYP1A2 in human liver microsomes after 10 mins. It is filed as ADME, Microsome. The method, boiled down:
(§1)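 Human liver microsomes incubated with test compound and NADPH for 10 min; CYP isoform inhibition reported as IC50.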

In series [4] the target is Cytochrome P450 2D6 (Homo sapiens, UniProt P10635). The series can be described thus: Inhibition of CYP2D6 in human liver microsomes after 10 mins. The class given is ADME, Microsome. A digest of the protocol: as §1
Sequence of Cytochrome P450 2D6 (P10635 whole entry): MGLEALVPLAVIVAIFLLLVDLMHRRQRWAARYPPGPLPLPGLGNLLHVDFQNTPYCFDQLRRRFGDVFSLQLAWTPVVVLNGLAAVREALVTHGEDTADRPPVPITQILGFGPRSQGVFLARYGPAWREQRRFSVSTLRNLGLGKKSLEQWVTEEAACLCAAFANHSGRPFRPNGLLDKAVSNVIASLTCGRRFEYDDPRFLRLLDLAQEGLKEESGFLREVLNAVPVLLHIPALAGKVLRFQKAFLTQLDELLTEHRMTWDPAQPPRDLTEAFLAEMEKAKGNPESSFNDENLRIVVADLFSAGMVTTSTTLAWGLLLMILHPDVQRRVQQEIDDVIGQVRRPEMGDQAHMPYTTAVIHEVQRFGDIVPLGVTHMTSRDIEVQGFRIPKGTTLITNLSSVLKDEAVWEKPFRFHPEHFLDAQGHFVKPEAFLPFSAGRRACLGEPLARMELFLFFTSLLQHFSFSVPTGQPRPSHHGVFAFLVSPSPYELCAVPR
Background: Liver microsomes are a subcellular fraction often used to study metabolism.

For series [5], the target named is Cytochrome P450 3A4 (Homo sapiens, UniProt P08684). The series can be described thus: Inhibition of CYP3A4 in human liver microsomes after 10 mins. It is filed as ADME, Microsome. A digest of the protocol: as §1
Sequence of Cytochrome P450 3A4 (P08684 whole entry): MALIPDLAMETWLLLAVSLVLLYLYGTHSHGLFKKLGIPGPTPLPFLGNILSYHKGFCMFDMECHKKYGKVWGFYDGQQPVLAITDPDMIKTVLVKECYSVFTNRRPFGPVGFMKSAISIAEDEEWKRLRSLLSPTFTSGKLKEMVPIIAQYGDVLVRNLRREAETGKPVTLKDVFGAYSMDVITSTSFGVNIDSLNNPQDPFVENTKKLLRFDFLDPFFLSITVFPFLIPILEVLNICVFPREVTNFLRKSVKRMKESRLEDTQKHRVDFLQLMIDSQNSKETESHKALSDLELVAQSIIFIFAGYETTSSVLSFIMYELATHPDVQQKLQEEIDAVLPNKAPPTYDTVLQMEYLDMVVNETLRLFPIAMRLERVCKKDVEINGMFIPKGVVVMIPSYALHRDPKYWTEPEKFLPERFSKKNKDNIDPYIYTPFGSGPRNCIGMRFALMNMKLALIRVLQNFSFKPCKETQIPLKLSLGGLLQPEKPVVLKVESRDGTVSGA
Series [6] concerns Liver microsomes. Briefly: Metabolic stability in human liver microsomes at 10 uM after 39 mins. It is filed as ADME, Microsome. To be noted: 0.5 h, in the assay text read “30 mins” for “39 mins”. The method, boiled down: (§2)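 Compound incubated for 30 min with hepatic microsomes (human or rat) plus NADPH. Metabolic stability is expressed as clearance in ml/min/mg protein.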
The subject of series [7] is Liver microsomes. The series can be described thus: Metabolic stability in rat liver microsomes at 10 uM after 39 mins. It is filed as ADME, Microsome. The following applies: 0.5 h, in the assay text read “30 mins” for “39 mins”. The method, boiled down:
as §2

The nature of series [8]: Clearance in rat at 1 mg/kg, iv. It is filed as ADME, organism-based. Further details: dose 1 mg/kg, route intravenous. The following applies: in vivo.
The nature of series [9]: Volume of distribution at steady state in rat at 1 mg/kg, iv. The class given is ADME, organism-based. Further details: dose 1 mg/kg, route intravenous. To be noted: in vivo, read-out: Vdss.
A short description of series [10]: Half life in rat at 10 mg/kg, po. The class given is ADME, organism-based. Further details: dose 10 mg/kg, route oral. To be noted: in vivo.
Series [11] is described as follows: Oral bioavailability in rat at 10 mg/kg. It is filed as ADME, organism-based. To be noted: in vivo.
Series [12] can be described thus: Protein binding in human serum. It is filed as ADME, cell-free. The following applies: read-out: PB (converted).
The nature of series [13]: Tmax in rat at 1 mg/kg, iv and 10 mg/kg, po. The class given is ADME, organism-based. The following applies: in vivo.
The species entered for series [14] is Rattus norvegicus. To be noted: Zucker-Fatty, 1 mg/kg.
For series [15], the species on record is Rattus norvegicus. To be noted: Zucker-Fatty, 1 mg/kg. This is another data set of the same source.
Series [16] in a line: Lipophilicity, log P of the compound. It is filed as physicochemical. The following applies: octanol/water.

The structures appear in SMILES notation. The source made the active and inactive calls. The calls are words filed in the database; no cut-off is given here. A value given as a limit tells only on which side of the number the result lay.

Consider `Cc1ccc(F)cc1Cn1c(N2CCC[C@@](C)(N)C2)cc2ncn(C)c(=O)c21.Cl`, for which the IC50 in [1] was greater than 10 µM; in series [2], greater than 10 µM; in series [3], greater than 40 µM; in series [4] it was 14.3 µM; in [5], 11.9 µM. Further, the Microsomal clearance in series [6] was determined as 48 µL/min/mg; in series [7], 264 µL/min/mg.
With `Cn1cnc2cc(N3CCC[C@@](C)(N)C3)n(Cc3cc(F)ccc3C#N)c2c1=O`, the IC50 in [1] and in [2] was greater than 10 µM each time.
Take `Cc1ccc(F)cc1Cn1c(N2CCC[C@@](C)(N)C2)cc2c1c(=O)n(C)c(=O)n2C.Cl`: the IC50 in [1] was greater than 10 µM; in [2], greater than 10 µM; in [3], greater than 40 µM; in series [4], greater than 40 µM; in [5] it was 20.2 µM. The Microsomal clearance in series [6] amounted to 56 µL/min/mg; in series [7] it was 13 µL/min/mg. Also, the clearance in series [8] was determined as 51.5 mL/min/kg. Besides, the Vd in [9] stood at 14.4 L/kg. For the same compound, the half-life in [10] was 4.69 h. The same compound registered a bioavailability in series [11] of 69.3%. In [12], the fraction unbound was 0.049. In addition, in [13], the Tmax was 3 h. For the same compound, the inhibition entry in [14] and in series [15] was “Active” each time.
On to `Cn1cnc2cc(N3CCC[C@@](C)(N)C3)n(Cc3cc(F)ccc3Cl)c2c1=O`, for which the IC50 in series [1] and in series [2] was greater than 10 µM throughout.
As to `Cn1cnc2cc(N3CCC[C@@](C)(N)C3)n(Cc3ccccc3C#N)c2c1=O`, the IC50 in series [1] and in series [2] was greater than 10 µM throughout.
Regarding `CCOCCCn1c(=O)n(C)c(=O)c2c1cc(N1CCC[C@@](C)(N)C1)n2Cc1cc(F)ccc1Cl`, the IC50 in [1] and in [2] was greater than 10 µM each time.
For `CCn1c(=O)n(C)c(=O)c2c1cc(N1CCC[C@@](C)(N)C1)n2Cc1cc(F)ccc1C#N.Cl`, the IC50 in [1] is greater than 10 µM; in series [2], greater than 10 µM; in [3] it was 26.8 µM; in [4], 0.4 µM; in series [5], 9.4 µM. Further, the Microsomal clearance is 21 µL/min/mg in series [6] and less than 10 µL/min/mg in [7].
`Cn1c(=O)c2c(cc(N3CCC[C@@](C)(N)C3)n2Cc2ccccc2C#N)n(C)c1=O` gave a logP in series [16] of 0.28. For the same compound, the IC50 in [1] and in [2] was greater than 10 µM each time.
`Cl.Cn1c(=O)c2c(cc(N3CCC[C@@](C)(N)C3)n2Cc2cc(F)ccc2Cl)n(C)c1=O`: the 50% inhibitory concentration (IC50) in series [1] was greater than 10 µM; in series [2], greater than 10 µM; in [3] it was greater than 40 µM; in series [4], 3.4 µM; in series [5] it was 10.2 µM. Besides, the values for the Microsomal clearance in [6] and in [7] were 82 µL/min/mg and 46 µL/min/mg, respectively.
With `CN(C)C(=O)Cn1c(=O)n(C)c(=O)c2c1cc(N1CCC[C@@](C)(N)C1)n2Cc1cc(F)ccc1Cl.Cl`, the IC50 in series [1] is greater than 10 µM; in series [2], greater than 10 µM; in [3] it was 26.3 µM; in [4], less than 0.165 µM; in series [5] it was 13.4 µM. In addition, the figures for the Microsomal clearance in series [6] and in series [7] were 19 µL/min/mg and less than 10 µL/min/mg, respectively.
Consider `Cl.Cn1c(=O)c2c(cc(N3CCC[C@@](C)(N)C3)n2Cc2cc(F)ccc2Cl)n(CCCO)c1=O`, for which the IC50 in [1] is greater than 10 µM; in series [2], greater than 10 µM; in series [3], greater than 40 µM; in series [4], 0.2 µM; in series [5], 7.7 µM. In addition, the values for the Microsomal clearance in series [6] and in series [7] were 16 µL/min/mg and 17 µL/min/mg, respectively.
